Results as given in ChEMBL document CHEMBL1255487, “Preclinical evaluation of the antifolate QN254, 5-chloro- N'6'-(2,5-dimethoxy-benzyl)-quinazoline-2,4,6-triamine, as an antimalarial drug candidate” (Antimicrob Agents Chemother, 2010).

Assays:
Plasmodium falciparum [1] = experiment: Antimalarial activity against pyrimethamine-resistant Plasmodium falciparum clinical isolate harboring S108N, N51I, C59R mutation in DHFR assessed as decrease in parasitaemia; type: functional, organism-based
Method in brief: (§1)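 P. falciparum grown in RPMI 1640 with 10% (v/v) human serum, 25 mM bicarbonate, 2 mM glutamine, 25 mM HEPES, 5 nM para-aminobenzoic acid and 23 nM folic acid. Parasites exposed to a concentration series. Read-out is [3H]hypoxanthine incorporation into nucleic acid. IC50 taken from non-linear regression of the dose–response curve.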

[2] = Binding affinity to recombinant Plasmodium falciparum V1/S DHFR S108N, N51I, C59R, I164L mutant by competitive binding assay; design: species or system V1S
Plasmodium falciparum [3] = experiment: Antimalarial activity against pyrimethamine-resistant Plasmodium falciparum V1/S harboring S108N, N51I, C59R, I164L mutation in DHFR assessed as decrease in parasitaemia; type: functional, organism-based; details: V1S
[4] = Binding affinity to wild type Plasmodium falciparum DHFR by competitive binding assay
Plasmodium falciparum [5] = experiment: Antimalarial activity against pyrimethamine-resistant Plasmodium falciparum clinical isolate harboring S108N, C59R mutation in DHFR assessed as decrease in parasitaemia; type: functional, organism-based; method in brief: as §1
Plasmodium falciparum [6] = experiment: Antimalarial activity against pyrimethamine-resistant Plasmodium falciparum clinical isolate harboring S108N, N51I mutation in DHFR assessed as decrease in parasitaemia; type: functional, organism-based; method in brief: as §1
Plasmodium berghei [7] = experiment: Antimalarial activity against Plasmodium berghei ANKA infected in NMRI mice (Mus musculus) assessed as cure rate at 100 mg/kg, perorally administered as single dose measured on […]; type: functional; details: route oral
Method in brief: (§2)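 Female NMRI mice (20–22 g), 5 per group, infected intravenously with 0.2 ml of 1 × 10^8 parasitized erythrocytes/ml from a fresh donor mouse. Compound suspended in 0.5% carboxymethyl cellulose and given orally. Survival followed to day 30 post-infection; an animal was scored cured if it survived to day 30 without parasites.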

Plasmodium berghei [8] = experiment: Antimalarial activity against Plasmodium berghei ANKA infected in NMRI mice (Mus musculus) assessed as reduction in parasitemia at 3 times 30 mg/kg, perorally measured on day 3 postinfection; type: functional; design: scale not given: the % may be the effect or the level left; details: route oral
Method in brief: (§3)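 P. berghei ANKA given intravenously to groups of 5 female NMRI mice (20–22 g): 0.2 ml of 1 × 10^8 parasitized erythrocytes/ml from a donor mouse. Oral dosing in 0.5% carboxymethyl cellulose. Parasitemia counted by microscopy. Activity is the control-minus-treated parasitemia difference, expressed as percent of untreated controls.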

Plasmodium berghei [9] = experiment: Antimalarial activity against Plasmodium berghei ANKA infected in NMRI mice (Mus musculus) assessed as mean survival time at 3 times 30 mg/kg, perorally; type: functional; details: route oral
Method in brief: (§4)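 Infection: 5 female NMRI mice (20–22 g) per group, inoculated intravenously with 0.2 ml of donor blood at 1 × 10^8 parasitized erythrocytes/ml. Oral administration in 0.5% carboxymethyl cellulose. Survival time recorded up to 30 days after infection and averaged per group.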

Mus musculus [10] = experiment: Toxicity in NMRI mice (Mus musculus) infected with Plasmodium berghei ANKA at 3 times 30 mg/kg, perorally measured up to 30 days postinfection; type: organism-based; design: dose 30 mg/kg, route oral; details: in vivo, po, 720 h
Plasmodium berghei [11] = experiment: Antimalarial activity against Plasmodium berghei ANKA infected in NMRI mice (Mus musculus) assessed as cure rate at 3 times 30 mg/kg, perorally measured […]; type: functional; details: route oral; method in brief: as §2
Mus musculus [12] = experiment: Toxicity in NMRI mice (Mus musculus) infected with Plasmodium berghei ANKA at 100 mg/kg, perorally administered as single dose measured up to 30 days postinfection; type: organism-based; design: dose 100 mg/kg, route oral; details: in vivo, po, 720 h
Plasmodium berghei [13] = experiment: Antimalarial activity against Plasmodium berghei ANKA infected in NMRI mice (Mus musculus) assessed as reduction in parasitemia at 100 mg/kg, perorally administered as single dose measured on day 3 postinfection; type: functional; design: scale not given: the % may be the effect or the level left; details: route oral; method in brief: as §3
[14] = Selectivity ratio of Ki for human recombinant DHFR to Ki for wild type Plasmodium falciparum DHFR
Plasmodium falciparum [15] = experiment: Selectivity ratio of Ki for recombinant Plasmodium falciparum V1/S DHFR S108N, N51I, C59R, I164L mutant to Ki for wild type Plasmodium falciparum DHFR
Dihydrofolate reductase = target: T1, Dihydrofolate reductase (Homo sapiens, UniProt P00374); experiment: Binding affinity to human recombinant DHFR expressed in Escherichia coli BL21(DE3) by competitive binding assay
T1 sequence (P00374 whole entry): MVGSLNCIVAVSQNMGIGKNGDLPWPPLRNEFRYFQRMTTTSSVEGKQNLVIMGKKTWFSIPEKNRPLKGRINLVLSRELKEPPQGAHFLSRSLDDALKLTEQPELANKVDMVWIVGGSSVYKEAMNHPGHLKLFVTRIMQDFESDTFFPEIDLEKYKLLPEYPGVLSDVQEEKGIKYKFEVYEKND

Plasmodium berghei [16] = experiment: Antimalarial activity against Plasmodium berghei ANKA infected in NMRI mice (Mus musculus) assessed as survival rate at 100 mg/kg, perorally administered as single dose; type: functional; details: route oral; method in brief: as §4
Plasmodium berghei [17] = experiment: Antimalarial activity against Plasmodium berghei ANKA infected in perorally dosed NMRI mice (Mus musculus) assessed as reduction in parasitemia administered as single dose measured on day 3 postinfection; type: functional; details: for ED50 / ED90: po, 72 h

CCc1nc(N)nc(N)c1-c1ccc(Cl)cc1 [PYRIMETHAMINE]
IC50 (Plasmodium falciparum [1]): 778 nM | Ki [2]: 385 nM | IC50 (Plasmodium falciparum [3]): 3690 nM | Ki [4]: 0.59 nM | IC50 (Plasmodium falciparum [5]): 371 nM | IC50 (Plasmodium falciparum [6]): 371 nM

OC(c1cc(C(F)(F)F)nc2c(C(F)(F)F)cccc12)C1CCCCN1 (stereo unspecified) [MEFLOQUINE]
Activity (Plasmodium berghei [7]): 0% | Activity (Plasmodium berghei [8]): 99.8% | Survival (Plasmodium berghei [9]): 14.3 days | Activity (Mus musculus [10]): 0% | Activity (Plasmodium berghei [11]): 0% | Activity (Mus musculus [12]): 0% | Activity (Plasmodium berghei [13]): 99.6%

CC1(C)N=C(N)N=C(N)N1OCCCOc1cc(Cl)c(Cl)cc1Cl
Ki [2]: 1.9 nM | Ratio Ki [14]: 15 | Ki [4]: 0.5 nM | Ratio Ki (Plasmodium falciparum [15]): 1.8 | Ki (Dihydrofolate reductase): 7.7 nM

C[C@H]1[C@H](OC(=O)CCC(=O)O)O[C@@H]2O[C@@]3(C)CC[C@H]4[C@H](C)CC[C@@H]1[C@@]24OO3 [ARTESUNATE]
Activity (Plasmodium berghei [7]): 0% | Activity (Plasmodium berghei [8]): 98.7% | Survival (Plasmodium berghei [9]): 12.2 days | Activity (Mus musculus [10]): 0% | Survival (Plasmodium berghei [16]): 7 days | Activity (Plasmodium berghei [11]): 0% | ED50 (Plasmodium berghei [17]): 5.9 mg/kg | ED90 (Plasmodium berghei [17]): 20.5 mg/kg | Activity (Mus musculus [12]): 0% | Activity (Plasmodium berghei [13]): 98%

CC1(C)N=C(N)N=C(N)N1c1ccc(Cl)cc1 [CYCLOGUANIL]
Ki [2]: 454 nM | Ki [4]: 1.51 nM

CCN(CC)CCCC(C)Nc1ccnc2cc(Cl)ccc12 (stereo unspecified) [CHLOROQUINE]
Activity (Plasmodium berghei [7]): 0% | Activity (Plasmodium berghei [8]): 98.8% | Survival (Plasmodium berghei [9]): 22.1 days | Activity (Mus musculus [10]): 0% | Survival (Plasmodium berghei [16]): 25.5 days | Activity (Plasmodium berghei [11]): 0% | inhibition (Plasmodium berghei [17]): Dose dependent effect | ED50 (Plasmodium berghei [17]): 1.9 mg/kg | ED90 (Plasmodium berghei [17]): 4.2 mg/kg | Activity (Mus musculus [12]): 0% | Activity (Plasmodium berghei [13]): 89%
